Activity calls are given as the source filed them.

Drawing on ChEMBL document CHEMBL4261600 (Eur J Med Chem, 2018), this text covers AUC(0-t), Activity and Tmax for 1 compound.

A short description of data set [1]: AUC (0 to t) in beagle dog at 10 mg/kg, po by LC-MS/MS analysis. Particulars: in vivo. It is filed as ADME, organism-based, Canis lupus familiaris. The method, boiled down:
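Non-compartmental PK. Male SD rats 190-210 g, mice and beagle dogs acclimatized one week, fasted 12 h with water, split into iv and po groups (mice 48, rats 6, dogs 6). iv 3/3/2 mg/kg (mice/rats/dogs); po 10/20/10 mg/kg; vehicle DMSO in 5% glucose water. Blood at 2 or 5 to 720 min; plasma protein-precipitated with methanol, caffeine internal standard, LC-MS/MS.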

The target of data set [2] is Serine/threonine-protein kinase 32A (Homo sapiens) (UniProt Q8WU08). Kind of data set: Binding affinity to wild-type human full length YANK1 (M1 to L396 residues) expressed in mammalian expression system assessed as remaining unbound target protein level at 1000 nM by Kinomescan method relative to control. The method, boiled down:
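Profiled in a KINOMEscan binding panel with the inhibitor at a single concentration of 1 μM. Binding to each kinase was read out as percent of control, relative to a DMSO control. Strong binders were defined as those with a percent control value below 1.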

Data set [3] deals with Serine/threonine-protein kinase N2 (Homo sapiens) (UniProt Q16513). Kind of data set: Binding affinity to wild-type human partial length PKN2 (E634 to C984 residues) expressed in bacterial expression system assessed as remaining unbound target protein level at 1000 nM by Kinomescan method relative to control.
In data set [4] the target is Beta-adrenergic receptor kinase 1 (Homo sapiens) (UniProt P25098). Kind of data set: Binding affinity to wild-type human full length GRK2 (M1 to L689 residues) expressed in mammalian expression system assessed as remaining unbound target protein level at 1000 nM by Kinomescan method relative to control. The method, boiled down:
(§1)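 KINOMEscan competition binding profile across a panel of 468 kinases and mutants, with the inhibitor tested at a single concentration of 1 μM. Binding is reported as percent of control, meaning signal relative to a DMSO control.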

Data set [5] deals with Serine/threonine-protein kinase MRCK alpha (Homo sapiens) (UniProt Q5VT25). Nature of the data set: Binding affinity to wild-type human partial length MRCKA (L57 to V418 residues) expressed in bacterial expression system assessed as remaining unbound target protein level at 1000 nM by Kinomescan method relative to control.
The species named for a further data set is Homo sapiens. Nature of the data set: Induction of apoptosis in human MEC1 cells assessed as decrease in XIAP level up to 3 uM after 2 hrs by immunoblotting analysis. It is filed as functional, cell-based. (A western blot detects proteins with antibodies after separation by electrophoresis.)
Data set [6] addresses Ephrin type-B receptor 1 (Homo sapiens) (UniProt P54762). Kind of data set: Binding affinity to wild-type human partial length EPHB1 (P589 to T911 residues) expressed in bacterial expression system assessed as remaining unbound target protein level at 1000 nM by Kinomescan method relative to control.
For data set [7], the target named is Activin receptor type-1-like (Homo sapiens) (UniProt P37023). Nature of the data set: Binding affinity to wild-type human ACVRL1 (L164 to Q503 residues) expressed in bacterial expression system assessed as remaining unbound target protein level at 1000 nM by Kinomescan method relative to control. The method, boiled down:
(§2)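 Single-point competition binding screen across a panel of 468 kinases and mutants, with the inhibitor at 1 μM. Binding is read out as percent of a DMSO control, and targets below 1 percent control were classed as strong binders.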

The target in data set [8] is Serine/threonine-protein kinase WNK4 (Homo sapiens) (UniProt Q96J92). Kind of data set: Binding affinity to wild-type human partial length WNK4 (A31 to D461 residues) expressed in mammalian expression system assessed as remaining unbound target protein level at 1000 nM by Kinomescan method relative to control.
Data set [9] deals with Casein kinase I isoform gamma-2 (Homo sapiens) (UniProt P78368). Nature of the data set: Binding affinity to wild-type human full length CSNK1G2 (M1 to K415 residues) expressed in bacterial expression system assessed as remaining unbound target protein level at 1000 nM by Kinomescan method relative to control. The method, boiled down: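 KINOMEscan competitive binding profile at 1 μM inhibitor. Remaining target binding reported as percent of DMSO control.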

In data set [10] the target is Serine/threonine-protein kinase NLK (Homo sapiens) (UniProt Q9UBE8). Nature of the data set: Binding affinity to wild-type human full length NLK (M13 to E527 residues) expressed in bacterial expression system assessed as remaining unbound target protein level at 1000 nM by Kinomescan method relative to control. The method, boiled down:
as §2

The target of data set [11] is Phosphatidylinositol 3-kinase catalytic subunit type 3 (Homo sapiens) (UniProt Q8NEB9). Kind of data set: Binding affinity to wild-type human partial length VPS34 (S282 to H879 residues) expressed in mammalian expression system assessed as remaining unbound target protein level at 1000 nM by Kinomescan method relative to control.
A short description of data set [12]: Tmax in Sprague-Dawley rat at 3 mg/kg, iv by LC-MS/MS analysis. It counts as ADME, organism-based. The note with it: in vivo.
Data set [13] relates to Epidermal growth factor receptor (Homo sapiens), P00533 [UNDEFINED MUTATION]. Nature of the data set: Binding affinity to human partial length EGFR L747-E749del/A750P mutant expressed in bacterial expression system assessed as remaining unbound target protein level at 1000 nM by Kinomescan method relative to control. The method, boiled down:
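KINOMEscan competition-binding profiling across the panel of 468 kinases and mutants, with inhibitor tested at 1 μM. Binding is expressed as percent of control, with DMSO as the reference control.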

The target of data set [14] is Serine/threonine-protein kinase Nek11 (Homo sapiens) (UniProt Q8NG66). Kind of data set: Binding affinity to wild-type human partial length NEK11 (M1 to E313 residues) expressed in mammalian expression system assessed as remaining unbound target protein level at 1000 nM by Kinomescan method relative to control.
Data set [15] deals with Cyclin-dependent kinase 2 homolog (Plasmodium falciparum (isolate 3D7)) (UniProt P61075). Kind of data set: Binding affinity to wild-type Plasmodium falciparum full length PK5 (M1 to N288 residues) expressed in mammalian expression system assessed as remaining unbound target protein level at 1000 nM by Kinomescan method relative to control. The method, boiled down: as §2

The target in data set [16] is Cyclin-dependent kinase 2 (Homo sapiens) (UniProt P24941). Nature of the data set: Binding affinity to wild-type human full length CDK2 (M1 to L298 residues) expressed in bacterial expression system assessed as remaining unbound target protein level at 1000 nM by Kinomescan method relative to control. The method, boiled down: as §2
The test system of data set [17] is Tyrosine-protein kinase ABL1 (Homo sapiens), P00519 [Y253F]. Nature of the data set: Binding affinity to human phosphorylated ABL1 Y253F mutant (S229 to K512 residues) expressed in mammalian expression system assessed as remaining unbound target protein level at 1000 nM by Kinomescan method relative to control. The method, boiled down:
as §2

Data set [18] has as its target SRSF protein kinase 3 (Homo sapiens) (UniProt Q9UPE1). Nature of the data set: Binding affinity to wild-type human partial length SRPK3 (P41 to P567 residues) expressed in bacterial expression system assessed as remaining unbound target protein level at 1000 nM by Kinomescan method relative to control.
Data set [19] has as its target Serine/threonine-protein kinase 4 (Homo sapiens) (UniProt Q13043). Nature of the data set: Binding affinity to wild-type human full length MST1 (M1 to F487 residues) expressed in bacterial expression system assessed as remaining unbound target protein level at 1000 nM by Kinomescan method relative to control. The method, boiled down:
as §1

Chain of Phosphatidylinositol 3-kinase catalytic subunit type 3 (Homo sapiens) (Q8NEB9 whole entry, the tested form may be a part): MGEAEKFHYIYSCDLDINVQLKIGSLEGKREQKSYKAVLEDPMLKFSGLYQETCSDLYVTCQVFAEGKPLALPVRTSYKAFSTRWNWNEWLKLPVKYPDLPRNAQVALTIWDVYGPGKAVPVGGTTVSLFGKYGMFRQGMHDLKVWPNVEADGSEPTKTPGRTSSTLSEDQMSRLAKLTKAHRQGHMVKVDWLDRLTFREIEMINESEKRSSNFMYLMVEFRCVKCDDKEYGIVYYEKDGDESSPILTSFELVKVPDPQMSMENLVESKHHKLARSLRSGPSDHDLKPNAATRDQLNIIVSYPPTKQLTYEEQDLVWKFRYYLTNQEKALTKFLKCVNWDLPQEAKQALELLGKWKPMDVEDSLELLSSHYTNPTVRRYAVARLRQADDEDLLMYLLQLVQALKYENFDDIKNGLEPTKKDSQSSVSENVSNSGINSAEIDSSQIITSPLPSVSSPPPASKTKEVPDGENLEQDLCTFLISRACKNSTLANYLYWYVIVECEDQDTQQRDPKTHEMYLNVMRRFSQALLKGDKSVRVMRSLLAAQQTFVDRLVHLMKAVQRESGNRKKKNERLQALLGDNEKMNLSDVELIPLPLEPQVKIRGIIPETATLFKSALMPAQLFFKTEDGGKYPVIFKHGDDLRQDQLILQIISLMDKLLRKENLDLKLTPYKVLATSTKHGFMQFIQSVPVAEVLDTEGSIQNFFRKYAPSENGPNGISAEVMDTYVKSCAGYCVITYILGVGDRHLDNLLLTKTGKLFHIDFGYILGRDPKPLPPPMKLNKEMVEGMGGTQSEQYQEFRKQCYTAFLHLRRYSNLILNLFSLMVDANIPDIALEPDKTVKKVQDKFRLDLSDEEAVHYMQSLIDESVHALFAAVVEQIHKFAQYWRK
Chain of Cyclin-dependent kinase 2 homolog (Plasmodium falciparum (isolate 3D7)) (P61075 whole entry, the tested form may be a part): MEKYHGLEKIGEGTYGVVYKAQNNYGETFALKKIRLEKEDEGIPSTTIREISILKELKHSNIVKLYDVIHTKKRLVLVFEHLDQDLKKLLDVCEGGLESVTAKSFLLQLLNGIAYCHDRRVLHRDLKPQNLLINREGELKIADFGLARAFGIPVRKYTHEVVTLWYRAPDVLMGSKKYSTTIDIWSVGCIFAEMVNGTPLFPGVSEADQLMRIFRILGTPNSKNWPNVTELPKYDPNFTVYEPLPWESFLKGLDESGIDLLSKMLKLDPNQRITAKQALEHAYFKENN
Chain of Beta-adrenergic receptor kinase 1 (Homo sapiens) (P25098 whole entry, the tested form may be a part): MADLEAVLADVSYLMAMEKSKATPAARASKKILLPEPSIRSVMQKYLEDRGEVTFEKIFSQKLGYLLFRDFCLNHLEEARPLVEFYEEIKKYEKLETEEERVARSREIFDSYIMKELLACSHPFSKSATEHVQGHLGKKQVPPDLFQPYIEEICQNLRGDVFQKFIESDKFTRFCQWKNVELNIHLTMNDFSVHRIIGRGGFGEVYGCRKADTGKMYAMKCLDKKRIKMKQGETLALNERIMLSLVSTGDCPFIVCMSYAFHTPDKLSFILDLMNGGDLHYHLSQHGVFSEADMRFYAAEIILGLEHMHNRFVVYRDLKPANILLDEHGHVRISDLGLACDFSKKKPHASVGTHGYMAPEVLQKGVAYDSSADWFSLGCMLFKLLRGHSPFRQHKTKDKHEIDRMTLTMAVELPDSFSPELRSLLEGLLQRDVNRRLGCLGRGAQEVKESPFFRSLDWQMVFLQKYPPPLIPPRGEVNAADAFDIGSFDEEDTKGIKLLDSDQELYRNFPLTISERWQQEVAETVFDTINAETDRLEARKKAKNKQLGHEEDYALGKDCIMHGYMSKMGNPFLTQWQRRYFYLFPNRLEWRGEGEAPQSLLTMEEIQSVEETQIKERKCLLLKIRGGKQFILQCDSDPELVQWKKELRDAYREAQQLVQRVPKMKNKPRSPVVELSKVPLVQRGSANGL
Chain of Serine/threonine-protein kinase 32A (Homo sapiens) (Q8WU08 whole entry, the tested form may be a part): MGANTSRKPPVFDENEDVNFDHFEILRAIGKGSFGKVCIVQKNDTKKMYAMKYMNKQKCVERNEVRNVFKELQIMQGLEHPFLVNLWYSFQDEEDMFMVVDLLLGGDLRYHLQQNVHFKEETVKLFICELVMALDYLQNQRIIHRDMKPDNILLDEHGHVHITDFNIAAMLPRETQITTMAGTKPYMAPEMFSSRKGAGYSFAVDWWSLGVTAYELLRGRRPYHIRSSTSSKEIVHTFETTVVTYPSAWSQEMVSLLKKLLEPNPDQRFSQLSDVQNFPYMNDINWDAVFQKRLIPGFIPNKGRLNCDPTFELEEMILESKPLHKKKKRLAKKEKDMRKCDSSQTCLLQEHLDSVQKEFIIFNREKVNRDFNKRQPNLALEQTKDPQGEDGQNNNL
Chain of Serine/threonine-protein kinase Nek11 (Homo sapiens) (Q8NG66 whole entry, the tested form may be a part): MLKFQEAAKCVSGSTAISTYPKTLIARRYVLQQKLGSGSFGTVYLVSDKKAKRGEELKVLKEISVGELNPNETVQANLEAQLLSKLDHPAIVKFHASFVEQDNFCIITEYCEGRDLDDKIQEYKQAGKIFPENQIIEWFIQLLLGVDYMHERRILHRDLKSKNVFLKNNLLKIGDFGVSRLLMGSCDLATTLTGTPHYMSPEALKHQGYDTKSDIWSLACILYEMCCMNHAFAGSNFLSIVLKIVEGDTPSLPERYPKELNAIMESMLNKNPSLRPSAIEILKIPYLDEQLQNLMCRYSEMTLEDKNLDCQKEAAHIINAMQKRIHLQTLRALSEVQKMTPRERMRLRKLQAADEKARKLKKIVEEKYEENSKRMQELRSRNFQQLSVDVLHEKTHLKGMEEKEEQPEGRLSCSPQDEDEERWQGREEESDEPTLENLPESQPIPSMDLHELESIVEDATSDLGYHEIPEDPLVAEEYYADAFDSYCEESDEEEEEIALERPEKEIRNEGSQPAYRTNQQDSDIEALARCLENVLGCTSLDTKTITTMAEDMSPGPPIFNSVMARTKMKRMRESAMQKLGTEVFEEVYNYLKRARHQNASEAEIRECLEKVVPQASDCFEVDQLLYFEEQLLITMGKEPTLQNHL
Chain of Serine/threonine-protein kinase MRCK alpha (Homo sapiens) (Q5VT25 whole entry, the tested form may be a part): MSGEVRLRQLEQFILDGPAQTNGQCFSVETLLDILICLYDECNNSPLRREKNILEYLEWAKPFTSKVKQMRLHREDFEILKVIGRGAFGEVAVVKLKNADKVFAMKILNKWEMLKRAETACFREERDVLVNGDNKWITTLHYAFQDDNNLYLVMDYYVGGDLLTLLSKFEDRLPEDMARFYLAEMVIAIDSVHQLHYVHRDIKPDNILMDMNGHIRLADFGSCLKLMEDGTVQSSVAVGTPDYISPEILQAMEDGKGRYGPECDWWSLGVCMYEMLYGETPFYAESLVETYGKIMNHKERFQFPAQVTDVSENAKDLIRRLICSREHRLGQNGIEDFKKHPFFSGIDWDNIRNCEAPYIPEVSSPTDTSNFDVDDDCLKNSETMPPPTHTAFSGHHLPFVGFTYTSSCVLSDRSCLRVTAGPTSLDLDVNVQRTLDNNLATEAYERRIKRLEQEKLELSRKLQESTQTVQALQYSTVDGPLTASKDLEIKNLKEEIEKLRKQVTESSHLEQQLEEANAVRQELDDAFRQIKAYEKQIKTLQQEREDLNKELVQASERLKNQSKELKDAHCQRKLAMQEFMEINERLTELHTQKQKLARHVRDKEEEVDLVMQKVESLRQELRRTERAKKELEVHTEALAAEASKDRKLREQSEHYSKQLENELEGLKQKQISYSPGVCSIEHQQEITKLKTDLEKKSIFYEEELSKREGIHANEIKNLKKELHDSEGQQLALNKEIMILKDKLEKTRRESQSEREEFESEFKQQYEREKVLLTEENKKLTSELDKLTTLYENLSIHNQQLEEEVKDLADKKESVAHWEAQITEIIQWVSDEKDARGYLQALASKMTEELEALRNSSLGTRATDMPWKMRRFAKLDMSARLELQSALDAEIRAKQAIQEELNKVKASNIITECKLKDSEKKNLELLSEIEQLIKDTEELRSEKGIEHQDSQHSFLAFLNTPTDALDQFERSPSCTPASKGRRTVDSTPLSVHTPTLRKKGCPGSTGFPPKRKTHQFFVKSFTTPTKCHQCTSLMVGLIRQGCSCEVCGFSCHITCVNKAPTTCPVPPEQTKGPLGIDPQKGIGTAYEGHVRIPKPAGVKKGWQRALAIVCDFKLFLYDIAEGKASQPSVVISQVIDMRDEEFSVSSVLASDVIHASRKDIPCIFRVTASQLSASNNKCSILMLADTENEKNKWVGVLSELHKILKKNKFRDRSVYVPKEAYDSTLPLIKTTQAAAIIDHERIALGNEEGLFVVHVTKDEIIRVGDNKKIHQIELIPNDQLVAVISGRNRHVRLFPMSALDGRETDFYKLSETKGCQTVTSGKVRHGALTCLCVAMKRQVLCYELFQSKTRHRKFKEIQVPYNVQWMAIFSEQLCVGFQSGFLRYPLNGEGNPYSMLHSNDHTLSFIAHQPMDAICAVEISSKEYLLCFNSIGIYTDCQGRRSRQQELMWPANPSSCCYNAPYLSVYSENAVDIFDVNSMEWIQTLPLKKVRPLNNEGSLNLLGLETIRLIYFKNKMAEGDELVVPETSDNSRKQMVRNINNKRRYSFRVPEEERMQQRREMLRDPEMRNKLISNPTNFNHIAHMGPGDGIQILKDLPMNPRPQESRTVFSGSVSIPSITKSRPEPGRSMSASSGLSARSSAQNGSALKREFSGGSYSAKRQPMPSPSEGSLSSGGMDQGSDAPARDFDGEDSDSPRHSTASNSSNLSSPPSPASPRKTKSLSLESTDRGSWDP
Chain of Casein kinase I isoform gamma-2 (Homo sapiens) (P78368 whole entry, looked up, the tested form may be a part, canonical isoform): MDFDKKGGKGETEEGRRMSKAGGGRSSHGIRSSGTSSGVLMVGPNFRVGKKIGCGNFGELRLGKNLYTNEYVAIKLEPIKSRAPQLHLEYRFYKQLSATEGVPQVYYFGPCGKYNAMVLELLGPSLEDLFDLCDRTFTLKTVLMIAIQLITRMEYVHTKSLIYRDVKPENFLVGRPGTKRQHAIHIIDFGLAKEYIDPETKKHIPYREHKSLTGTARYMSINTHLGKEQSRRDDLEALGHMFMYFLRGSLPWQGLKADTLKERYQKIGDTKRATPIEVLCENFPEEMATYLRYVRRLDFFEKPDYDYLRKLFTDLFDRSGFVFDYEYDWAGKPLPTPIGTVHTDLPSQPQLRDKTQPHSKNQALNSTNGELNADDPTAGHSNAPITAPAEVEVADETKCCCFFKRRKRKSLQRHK

In turn, `COCCN[C@H]1CC[C@H](Nc2cc(-c3csc(NCC4(C#N)CCOCC4)n3)c(Cl)cn2)CC1` had an AUC(0-t) in data set [1] of 3940 ng·h/mL. Moreover, the Activity in [2] was determined as 100%; in [3], 100%; in [4], 91%; in data set [5] it was 83%; in [6], 88%; in data set [7], 100%. For the same compound, the Activity in data set [8] came out at 100%; in data set [9], 73%; in data set [10], 100%; in data set [11], 95%; in data set [13], 92%; in data set [14], 97%. The Activity was found to be 100% in data set [15]; 100% in data set [16]; 87% in data set [17]; 98% in data set [18]; 99% in data set [19]. Besides, in the data set filed under Homo sapiens, the outcome was inactive. In addition, the Tmax in data set [12] was determined as 1.2 min.

As a reminder, the AUC(0-t) is the area under the concentration-time curve up to a stated or last time point. A lower AUC(0-t) goes with low exposure. For orientation: Tmax means the time at which the peak concentration occurs.
